Measured values: ChEMBL document CHEMBL1131385, “Does the anti-hepatitis B virus activity of (+)-5'-noraristeromycin exist in its 4'-epimer and 4'-deoxygenated derivatives?” (J Med Chem, 1998)

Experiments:
Hepatoblastoma cell line [1] = assay: (§1) Effective concentration against Hepatitis B virus in human hepatoblastoma cell line; type: functional, cell-based
Summary of the method: (§2)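 Confluent cultures of the human hepatoblastoma line 2.2.15, which chronically produces HBV, were used to measure inhibition of HBV replication. Cells got nine consecutive daily doses of agent, with the medium removed each day.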

Hepatoblastoma cell line [2] = assay: Cytotoxic concentration against Hepatitis B virus in human hepatoblastoma cell line; type: functional
Hepatoblastoma cell line [3] = assay: as §1; type: functional; summary of the method: as §2
[4] = Selectivity index was evaluated [Selectivity = (CC50 / EC50) against Hepatitis B virus in human hepatoblastoma cell line]; type: functional

SMILES	EC50 (Hepatoblastoma cell line [1])	EC90 (Hepatoblastoma cell line [3])	CC50 (Hepatoblastoma cell line [2])	SI [4]
Nc1ncnc2c1ncn2[C@H]1C[C@@H](O)[C@H](O)[C@@H]1O	> 10 µM	> 10 µM	1880 µM	–
Nc1ncnc2c1ncn2[C@H]1C=C[C@H](O)[C@@H]1O	0.145 µM	1.4 µM	325 µM	232
Nc1ncnc2c1ncn2[C@@H]1CC[C@@H](O)[C@H]1O	0.12 µM	0.978 µM	93 µM	95
Nc1ccn([C@@H]2CS[C@H](CO)O2)c(=O)n1 [LAMIVUDINE]	0.07 µM	0.209 µM	1880 µM	9014

Second part, led by results:

EC50 (Hepatoblastoma cell line [1])	EC90 (Hepatoblastoma cell line [3])	SMILES	CC50 (Hepatoblastoma cell line [2])	SI [4]
> 10 µM	> 10 µM	COC1CC(n2cnc3c(N)ncnc32)C(O)C1O (configuration not stated)	> 1000 µM	–
1.4 µM	9.6 µM	Nc1ncnc2c1ncn2[C@@H]1C[C@H](O)[C@@H](O)[C@H]1O [NORARISTEROMYCIN]	446 µM	46
